# Published values from different studies.
# Protocols differ between the studies behind these lines.
# Observed: cell growth or viability
Structure (SMILES),cell line,method,time,IC50
CCOc1cc(OCC)cc(C(=O)O[C@@H]2CN3Cc4c(cc5c(c4OC)OCO5)[C@@]24C=C[C@H](OC)C[C@@H]34)c1,MRC5,WST-1,,> 10 µM
COc1cc(OC)c2c(=O)cc(-c3ccc(C(F)(F)F)cc3)oc2c1-c1c(OC)cc(OC)c2c(=O)cc(-c3ccc(C(F)(F)F)cc3)oc12,HS27,MTT,24 h,> 200 µM
Cc1ccc2nc(-c3ccco3)[nH]c2c1,MDA-MB-231,MTT,48 h,> 100 µM
COc1cc(C)cc2oc(-c3ccccc3Br)cc(=O)c12,HS27,MTT,,130 µM
Clc1ccnc2c1ccc1c(Cl)ccnc12,BEL-7404,MTT,48 h,> 50 µM
COc1ccc([C@H]2OC[C@H](Cc3ccc(C(C)(C)C)cc3)[C@@H]2CO)cc1OC,rat VSMC,resazurin,48 h,5 µM
Oc1c(I)cc(Cl)c2cccnc12,BEL-7404,MTT,48 h,65.1 µM
C#Cc1cccc(Nc2ncnc3cc(OCCOC)c(OCCOC)cc23)c1,A-375,MTT,,4.14 µM
COC(=O)CN=c1scc(-c2ccccc2)n1-c1ccc(C)cc1,Panc 04.03,MTT,72 h,50.3 µM
COc1cc(C)cc2oc(-c3ccc(Br)cc3)cc(=O)c12,HS27,MTT,24 h,> 200 µM
Cc1ccc2nc(-c3ccncc3)[nH]c2c1,MDA-MB-231,MTT,48 h,74.6 µM
COc1cc(OC)c2c(=O)cc(-c3ccccc3Br)oc2c1,HS27,MTT,24 h,> 200 µM
Oc1ccc(Nc2nc(-c3ccc(Cl)cc3)cs2)cc1,FF2441,MTS,24 h,> 100 µM
c1cnc2c(c1)ccc1cccnc12,BEL-7404,MTT,48 h,> 50 µM
COC(=O)/C=C/C=C/c1ccc2c(c1)OCO2,MRC5,SRB,,250 µM
O=C(Nc1ccc2[nH]nc(-c3ccncc3)c2c1)[C@@H]1CCN(CC(=O)N2CCN(c3ccc(-c4ncccn4)cc3)CC2)C1,A-375,resazurin,96 h,0.037 µM
Nc1ncc(-c2cnn(C3CCNCC3)c2)cc1-c1nnc(CC2CC2)o1,CMK,trypan blue,72 h,0.653 µM
COC(=O)CN=c1scc(-c2ccccc2)n1-c1ccccc1[N+](=O)[O-],SiHa,MTT,72 h,6.78 µM
COc1ccc(C[C@H]2CO[C@H](c3ccc(OC)c(OC)c3)[C@H]2COC(=O)C=C(C)C)cc1OC,rat VSMC,resazurin,48 h,34.3 µM
COc1cc2nccc(Oc3ccc(NC(=O)C4(C(=O)Nc5ccc(F)cc5)CC4)cc3)c2cc1OC,CMK,trypan blue,72 h,> 5.91 µM
Clc1ccc(-c2nc3ccccc3n2Cc2ccccc2)cc1Cl,MDA-MB-231,MTT,,52.5 µM
Cc1ccc2c(Br)cc(Br)c(O)c2n1,BEL-7404,MTT,48 h,> 150 µM
Cc1ccc2nc(-c3c4ccccc4cc4ccccc34)[nH]c2c1,MDA-MB-231,MTT,48 h,36.8 µM
COc1cc(C)c(-c2c(C)cc(OC)c3c(=O)cc(-c4ccc(C(F)(F)F)cc4)oc23)c2oc(-c3ccc(C(F)(F)F)cc3)cc(=O)c12,HS27,MTT,24 h,> 200 µM
Cc1ccc2nc(-c3ccc([N+](=O)[O-])cc3)[nH]c2c1,MDA-MB-231,MTT,48 h,17.6 µM
COc1cc(C)c(-c2c(C)cc(OC)c3c(=O)cc(-c4ccc(Br)cc4)oc23)c2oc(-c3ccc(Br)cc3)cc(=O)c12,HS27,MTT,24 h,> 200 µM
COC(=O)CN=c1scc(-c2ccccc2)n1-c1ccccc1,Panc 04.03,MTT,72 h,> 100 µM
COc1c2ccoc2c(OCC=C(C)C)c2oc(=O)ccc12,MRC5,MTT,72 h,> 100 µM
O=[N+]([O-])c1ccc(-c2nc3ccccc3n2Cc2ccccc2)cc1,MDA-MB-231,MTT,,8.32 µM
COc1cc(C)c(-c2c(C)cc(OC)c3c(=O)cc(-c4ccccc4Br)oc23)c2oc(-c3ccccc3Br)cc(=O)c12,HS27,MTT,24 h,> 200 µM
COC(=O)CN=c1scc(-c2ccccc2)n1-c1ccc(OC)cc1,Panc 04.03,MTT,72 h,75.2 µM
COc1cc(OC)c2c(=O)cc(-c3ccc(N(C)C)cc3)oc2c1-c1c(OC)cc(OC)c2c(=O)cc(-c3ccc(N(C)C)cc3)oc12,HS27,MTT,24 h,> 200 µM
COC(=O)CN=c1scc(-c2ccccc2)n1-c1ccccc1OC,SiHa,MTT,72 h,4.2 µM
c1ccc2c(-c3nc4ccccc4[nH]3)c3ccccc3cc2c1,MDA-MB-231,MTT,48 h,8.4 µM
CC(=O)c1ccc(/N=N/c2cc(/C=C/C(=O)O)ccc2O)cc1,A-375,MTT,,> 50 µM
COc1ccnc(-c2cc(OC)ccn2)c1,BEL-7404,MTT,48 h,> 50 µM
CC(=O)c1cccc(/N=N/c2cc(/C=C/C(=O)O)ccc2O)c1,A-375,MTT,,> 50 µM
C/C=C(/C)C(=O)OC[C@H]1[C@@H](Cc2ccc(C(F)(F)F)cc2)CO[C@@H]1c1ccc(OC)c(OC)c1,rat VSMC,resazurin,48 h,20.1 µM
Cc1ccc2nc(-c3ccc(F)cc3)n(Cc3ccccc3)c2c1,MDA-MB-231,MTT,,28.5 µM
COc1cccc2c1C(=O)c1c(O)c3c(c(O)c1C2=O)C[C@@](O)(C(=O)CO)C[C@@H]3O[C@H]1C[C@H](N)[C@H](O)[C@H](C)O1,LLC-PK11,neutral red,48 h,0.98 µg/mL
Nc1ccn([C@@H]2O[C@H](CO)[C@@H](O)C2(F)F)c(=O)n1,Panc 04.03,MTT,72 h,0.19 µM
